This note sets out measurements from PMC8055291 (Journal of Inflammation Research, 2021).

What all share (experiment): SPR analysis
Holding throughout (assay type): binding
For orientation: Surface plasmon resonance follows binding to a sensor surface in real time, without labels.

Assay [1] has as its target mitogen-activated protein kinase (MAPK1) (Homo sapiens, UniProt P28482). Conditions: for kon: read-out: Ka (association rate constant); for koff: read-out: Kd (dissociation rate constant). A digest of the protocol:
(§1)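 Each protein was amine-coupled to the chip after NHS/EDC (1:1, v/v) activation, at 14,874 RU (MMP-9), 11,000 RU (MAPK1), 11,800 RU (NFKB1) and 11,000 RU (TNF-α). A reference channel was activated and blocked without protein. Analytes flowed at 30 μL/min, with 60 s association and 120 s dissociation. Curves were fitted with 1:1 Langmuir and steady-state affinity models to give Ka, Kd and KD.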

In assay [2] the target is T1, nuclear factor kappa B (NFKB1) (Homo sapiens, UniProt P19838).
T1 sequence (P19838 1-968): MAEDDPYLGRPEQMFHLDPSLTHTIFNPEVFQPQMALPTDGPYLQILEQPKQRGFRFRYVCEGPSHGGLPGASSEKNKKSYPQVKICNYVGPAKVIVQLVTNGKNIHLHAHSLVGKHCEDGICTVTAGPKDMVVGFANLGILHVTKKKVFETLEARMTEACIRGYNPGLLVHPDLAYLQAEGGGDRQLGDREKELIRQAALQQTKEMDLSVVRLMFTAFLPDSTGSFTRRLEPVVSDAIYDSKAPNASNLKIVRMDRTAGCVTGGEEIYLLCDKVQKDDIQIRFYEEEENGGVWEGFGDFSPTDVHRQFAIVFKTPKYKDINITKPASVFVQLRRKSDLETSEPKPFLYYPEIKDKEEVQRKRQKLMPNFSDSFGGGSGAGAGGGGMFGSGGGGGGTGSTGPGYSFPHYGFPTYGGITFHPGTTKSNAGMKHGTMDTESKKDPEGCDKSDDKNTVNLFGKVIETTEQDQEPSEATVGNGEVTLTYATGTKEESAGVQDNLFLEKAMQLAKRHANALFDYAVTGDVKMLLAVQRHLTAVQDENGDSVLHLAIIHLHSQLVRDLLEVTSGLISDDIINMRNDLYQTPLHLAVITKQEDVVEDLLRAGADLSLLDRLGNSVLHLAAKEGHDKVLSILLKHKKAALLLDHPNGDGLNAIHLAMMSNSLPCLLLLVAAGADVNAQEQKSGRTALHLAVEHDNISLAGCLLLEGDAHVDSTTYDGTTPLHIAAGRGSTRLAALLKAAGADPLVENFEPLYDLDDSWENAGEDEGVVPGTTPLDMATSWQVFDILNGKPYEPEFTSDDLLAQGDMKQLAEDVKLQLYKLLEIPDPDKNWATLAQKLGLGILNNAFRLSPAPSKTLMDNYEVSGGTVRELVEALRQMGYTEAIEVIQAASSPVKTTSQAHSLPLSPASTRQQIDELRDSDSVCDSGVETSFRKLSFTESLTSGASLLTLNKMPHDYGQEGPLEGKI
The essentials:
as §1

The target of assay [3] is matrix metalloproteinase-9 (MMP-9) (Homo sapiens, UniProt P14780). A digest of the protocol: as §1
matrix metalloproteinase-9 (MMP-9), sequence (P14780 94-707): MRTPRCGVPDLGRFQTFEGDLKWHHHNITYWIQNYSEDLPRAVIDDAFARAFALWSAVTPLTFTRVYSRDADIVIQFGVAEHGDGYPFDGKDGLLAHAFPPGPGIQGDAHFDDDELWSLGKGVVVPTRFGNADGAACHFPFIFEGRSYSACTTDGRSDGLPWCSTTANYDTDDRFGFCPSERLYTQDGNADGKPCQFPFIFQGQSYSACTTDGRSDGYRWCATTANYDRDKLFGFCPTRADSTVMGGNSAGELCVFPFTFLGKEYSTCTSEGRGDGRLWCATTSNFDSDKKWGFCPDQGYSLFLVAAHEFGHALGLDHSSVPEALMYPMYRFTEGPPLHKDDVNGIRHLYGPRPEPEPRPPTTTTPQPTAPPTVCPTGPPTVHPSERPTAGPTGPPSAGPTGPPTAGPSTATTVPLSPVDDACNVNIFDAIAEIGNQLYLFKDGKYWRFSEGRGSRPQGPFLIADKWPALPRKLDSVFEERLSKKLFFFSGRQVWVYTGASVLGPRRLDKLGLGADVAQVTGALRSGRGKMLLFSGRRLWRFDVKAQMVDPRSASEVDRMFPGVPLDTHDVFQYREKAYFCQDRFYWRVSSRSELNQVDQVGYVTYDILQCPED
Assay [4] deals with tumor necrosis factor (TNF-α) (Homo sapiens, UniProt P01375). The essentials:
as §1

mitogen-activated protein kinase (MAPK1), sequence (P28482 whole entry): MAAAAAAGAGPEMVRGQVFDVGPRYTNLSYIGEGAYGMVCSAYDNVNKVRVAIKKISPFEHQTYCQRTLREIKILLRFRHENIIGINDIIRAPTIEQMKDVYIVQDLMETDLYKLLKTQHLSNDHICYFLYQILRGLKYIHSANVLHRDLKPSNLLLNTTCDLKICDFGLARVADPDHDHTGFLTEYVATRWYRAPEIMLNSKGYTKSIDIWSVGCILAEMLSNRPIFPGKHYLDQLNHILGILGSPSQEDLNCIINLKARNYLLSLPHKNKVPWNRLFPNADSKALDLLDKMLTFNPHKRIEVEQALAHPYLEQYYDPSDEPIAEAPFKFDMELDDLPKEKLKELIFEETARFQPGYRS
tumor necrosis factor (TNF-α), sequence (P01375 77-233 limits assumed): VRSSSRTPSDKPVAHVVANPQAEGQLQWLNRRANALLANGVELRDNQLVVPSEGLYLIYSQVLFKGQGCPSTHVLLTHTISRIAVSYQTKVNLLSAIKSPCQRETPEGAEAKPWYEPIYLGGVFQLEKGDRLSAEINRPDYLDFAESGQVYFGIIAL

Molecule `COc1ccc(-c2coc3cc(O[C@@H]4O[C@H](CO)[C@@H](O)[C@H](O)[C@H]4O)ccc3c2=O)cc1` [Ononin] yielded a Kd in assay [1] of 41.4 µM.
With `COc1ccc(-c2coc3cc(O)ccc3c2=O)cc1` [Formononetin], in assay [2], the affinity, expressed as Kd, was 32.5 µM.
`O=C(/C=C/c1ccc(O[C@@H]2O[C@H](CO)[C@@H](O)[C@H](O)[C@H]2O)cc1)c1ccc(O)cc1O` [Isoliquiritin]: the Kd in assay [3] came out at 2.7 µM; in assay [4] it was 3.6 µM.
`COc1cc2c(cc1CC=C(C)C)C(=O)C[C@@H](c1ccc(O)cc1)O2` [Bavachinin A] yielded a Kd in assay [1] of 6.05 µM.
For `O=C1C[C@@H](c2ccc(O[C@@H]3O[C@H](CO)[C@@H](O)[C@H](O)[C@H]3O)cc2)Oc2cc(O)ccc21` [Liquiritin], the Kd in assay [3] is 105 µM; in assay [1] it was 382 µM. Besides, the kon came out at 251 M⁻¹ s⁻¹ in assay [3] (read-out: Ka (association rate constant)) and 258 M⁻¹ s⁻¹ in assay [1]. Further, the koff is 0.0264 s⁻¹ in assay [3] (read-out: Kd (dissociation rate constant)) and 0.0984 s⁻¹ in assay [1].
Consider `CC(C)=CCc1cc2c(cc1O)O[C@H](c1ccc(O)cc1)CC2=O` [Bavachin], for which, in assay [1], the Kd is 26.6 µM, the kon is 9290 M⁻¹ s⁻¹ and the koff was found to be 0.247 s⁻¹.

In general, Kd refers to a measure of binding affinity in units of concentration. A low value points to higher affinity.
